ChEMBL document CHEMBL1255424, “Antistaphylococcal activity of ACHN-490 tested alone and in combination with other agents by time-kill assay” (2010)
In brackets after ≈: the same amount, converted by molar mass.

Tests used:
Type in all cases: functional
Staphylococcus aureus [1] = experiment: Antibacterial activity against vancomycin-intermediate Staphylococcus aureus isolate 1004 after 24 hrs by modified broth macrodilution method; conditions: isolate 1004, 24 h
Method in brief: (§1)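 MIC read after 24 h incubation by modified broth macrodilution, validated per CLSI recommendations, against recent clinical MRSA isolates (hospital- and community-acquired, hVISA, VISA, VRSA). Daptomycin tests ran in Mueller-Hinton broth with added calcium.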

Staphylococcus aureus [2] = experiment: Antibacterial activity against vancomycin-intermediate Staphylococcus aureus isolate 1005 after 24 hrs by modified broth macrodilution method; conditions: isolate 1005, 24 h; method in brief: as §1
Staphylococcus aureus [3] = experiment: Antibacterial activity against vancomycin-intermediate Staphylococcus aureus isolate 1006 after 24 hrs by modified broth macrodilution method; conditions: isolate 1006, 24 h; method in brief: as §1
Staphylococcus aureus [4] = experiment: Antibacterial activity against vancomycin-intermediate Staphylococcus aureus isolate 1984 after 24 hrs by modified broth macrodilution method; conditions: isolate 1984, 24 h; method in brief: as §1
Staphylococcus aureus [5] = experiment: Antibacterial activity against vancomycin-intermediate Staphylococcus aureus isolate 1007 after 24 hrs by modified broth macrodilution method; conditions: isolate 1007, 24 h; method in brief: as §1
Staphylococcus aureus [6] = experiment: Antibacterial activity against methicillin-resistant Staphylococcus aureus isolate 2003 after 24 hrs by modified broth macrodilution method; conditions: isolate 2003, 24 h; method in brief: as §1
Staphylococcus aureus [7] = experiment: Antibacterial activity against hospital-acquired methicillin-resistant Staphylococcus aureus isolate 1743 after 24 hrs by modified broth macrodilution method; conditions: isolate 1743, 24 h; method in brief: as §1
Staphylococcus aureus [8] = experiment: Antibacterial activity against hospital-acquired methicillin-resistant Staphylococcus aureus isolate 1751 after 24 hrs by modified broth macrodilution method; conditions: isolate 1751, 24 h; method in brief: as §1
Staphylococcus aureus [9] = experiment: Antibacterial activity against hospital-acquired methicillin-resistant Staphylococcus aureus isolate 1766 after 24 hrs by modified broth macrodilution method; conditions: isolate 1766, 24 h; method in brief: as §1
Staphylococcus aureus [10] = experiment: Antibacterial activity against hospital-acquired methicillin-resistant Staphylococcus aureus isolate 1776 after 24 hrs by modified broth macrodilution method; conditions: isolate 1776, 24 h; method in brief: as §1
Staphylococcus aureus [11] = experiment: Antibacterial activity against hospital-acquired methicillin-resistant Staphylococcus aureus isolate 1806 after 24 hrs by modified broth macrodilution method; conditions: isolate 1806, 24 h; method in brief: as §1
Staphylococcus aureus [12] = experiment: Antibacterial activity against hospital-acquired methicillin-resistant Staphylococcus aureus isolate 1808 after 24 hrs by modified broth macrodilution method; conditions: isolate 1808, 24 h; method in brief: as §1
Staphylococcus aureus [13] = experiment: Antibacterial activity against hospital-acquired methicillin-resistant Staphylococcus aureus isolate 1838 after 24 hrs by modified broth macrodilution method; conditions: isolate 1838, 24 h; method in brief: as §1
Staphylococcus aureus [14] = experiment: Antibacterial activity against hospital-acquired methicillin-resistant Staphylococcus aureus isolate 1851 after 24 hrs by modified broth macrodilution method; conditions: isolate 1851, 24 h; method in brief: as §1
Staphylococcus aureus [15] = experiment: Antibacterial activity against hospital-acquired methicillin-resistant Staphylococcus aureus isolate 1867 after 24 hrs by modified broth macrodilution method; conditions: isolate 1867, 24 h; method in brief: as §1
Staphylococcus aureus [16] = experiment: Antibacterial activity against community-acquired methicillin-resistant panton-valentine leukocidin-positive Staphylococcus aureus isolate 1468 after 24 hrs by modified broth macrodilution method; conditions: isolate 1468, 24 h; method in brief: as §1
Staphylococcus aureus [17] = experiment: Antibacterial activity against community-acquired methicillin-resistant panton-valentine leukocidin-positive Staphylococcus aureus isolate 1469 after 24 hrs by modified broth macrodilution method; conditions: isolate 1469, 24 h; method in brief: as §1
Staphylococcus aureus [18] = experiment: Antibacterial activity against community-acquired methicillin-resistant panton-valentine leukocidin-positive Staphylococcus aureus isolate 815 after 24 hrs by modified broth macrodilution method; conditions: isolate 815, 24 h; method in brief: as §1
Staphylococcus aureus [19] = experiment: Antibacterial activity against community-acquired methicillin-resistant panton-valentine leukocidin-positive Staphylococcus aureus isolate 950 after 24 hrs by modified broth macrodilution method; conditions: isolate 950, 24 h; method in brief: as §1
Staphylococcus aureus [20] = experiment: Antibacterial activity against community-acquired methicillin-resistant panton-valentine leukocidin-positive Staphylococcus aureus isolate 1471 after 24 hrs by modified broth macrodilution method; conditions: isolate 1471, 24 h; method in brief: as §1
Staphylococcus aureus [21] = experiment: Antibacterial activity against community-acquired methicillin-resistant panton-valentine leukocidin-positive Staphylococcus aureus isolate 1472 after 24 hrs by modified broth macrodilution method; conditions: isolate 1472, 24 h; method in brief: as §1
Staphylococcus aureus [22] = experiment: Antibacterial activity against community-acquired methicillin-resistant panton-valentine leukocidin-positive Staphylococcus aureus isolate 593 after 24 hrs by modified broth macrodilution method; conditions: isolate 593, 24 h; method in brief: as §1
Staphylococcus aureus [23] = experiment: Antibacterial activity against community-acquired methicillin-resistant panton-valentine leukocidin-positive Staphylococcus aureus isolate 693 after 24 hrs by modified broth macrodilution method; conditions: isolate 693, 24 h; method in brief: as §1
Staphylococcus aureus [24] = experiment: Antibacterial activity against community-acquired methicillin-resistant panton-valentine leukocidin-positive Staphylococcus aureus isolate 813 after 24 hrs by modified broth macrodilution method; conditions: isolate 813, 24 h; method in brief: as §1
Staphylococcus aureus [25] = experiment: Antibacterial activity against community-acquired methicillin-resistant panton-valentine leukocidin-negative Staphylococcus aureus isolate 1470 after 24 hrs by modified broth macrodilution method; conditions: isolate 1470, 24 h; method in brief: as §1
Staphylococcus aureus [26] = experiment: Antibacterial activity against vancomycin-resistant Staphylococcus aureus isolate 510 after 24 hrs by modified broth macrodilution method; conditions: isolate 510, 24 h; method in brief: as §1

CCCCCCCCCC(=O)N[C@@H](Cc1c[nH]c2ccccc12)C(=O)N[C@H](CC(N)=O)C(=O)N[C@@H](CC(=O)O)C(=O)N[C@@H]1C(=O)NCC(=O)N[C@@H](CCCN)C(=O)N[C@@H](CC(=O)O)C(=O)N[C@H](C)C(=O)N[C@@H](CC(=O)O)C(=O)NCC(=O)N[C@H](CO)C(=O)N[C@@H]([C@H](C)CC(=O)O)C(=O)N[C@@H](CC(=O)c2ccccc2N)C(=O)O[C@@H]1C
MIC (Staphylococcus aureus [1]): 0.5 µg/mL (≈ 0.309 µM) | MIC (Staphylococcus aureus [2]): 1 µg/mL (≈ 0.617 µM) | MIC (Staphylococcus aureus [3]): 2 µg/mL (≈ 1.23 µM) | MIC (Staphylococcus aureus [4]): 2 µg/mL (≈ 1.23 µM) | MIC (Staphylococcus aureus [5]): 2 µg/mL (≈ 1.23 µM) | MIC (Staphylococcus aureus [6]): 0.5 µg/mL (≈ 0.309 µM) | MIC (Staphylococcus aureus [7]): 0.25 µg/mL (≈ 0.154 µM) | MIC (Staphylococcus aureus [8]): 0.5 µg/mL (≈ 0.309 µM) | MIC (Staphylococcus aureus [9]): 1 µg/mL (≈ 0.617 µM) | MIC (Staphylococcus aureus [10]): 0.5 µg/mL (≈ 0.309 µM) | MIC (Staphylococcus aureus [11]): 0.5 µg/mL (≈ 0.309 µM) | MIC (Staphylococcus aureus [12]): 0.5 µg/mL (≈ 0.309 µM) | MIC (Staphylococcus aureus [13]): 0.5 µg/mL (≈ 0.309 µM) | MIC (Staphylococcus aureus [14]): 0.5 µg/mL (≈ 0.309 µM) | MIC (Staphylococcus aureus [15]): 0.5 µg/mL (≈ 0.309 µM) | MIC (Staphylococcus aureus [16]): 1 µg/mL (≈ 0.617 µM) | MIC (Staphylococcus aureus [17]): 0.5 µg/mL (≈ 0.309 µM) | MIC (Staphylococcus aureus [18]): 0.5 µg/mL (≈ 0.309 µM) | MIC (Staphylococcus aureus [19]): 0.25 µg/mL (≈ 0.154 µM) | MIC (Staphylococcus aureus [20]): 0.5 µg/mL (≈ 0.309 µM) | MIC (Staphylococcus aureus [21]): 0.5 µg/mL (≈ 0.309 µM) | MIC (Staphylococcus aureus [22]): 0.5 µg/mL (≈ 0.309 µM) | MIC (Staphylococcus aureus [23]): 0.5 µg/mL (≈ 0.309 µM) | MIC (Staphylococcus aureus [24]): 0.5 µg/mL (≈ 0.309 µM) | MIC (Staphylococcus aureus [25]): 0.5 µg/mL (≈ 0.309 µM) | MIC (Staphylococcus aureus [26]): 0.5 µg/mL (≈ 0.309 µM)
